Experimental findings from ChEMBL document CHEMBL2412983, “Synthesis and evaluation of N⁸-acetylspermidine analogues as inhibitors of bacterial acetylpolyamine amidohydrolase” (Bioorg Med Chem, 2013) are described below.

In assay [1] the target is T1, Acetylpolyamine amidohydrolase (Mycoplana ramosa, UniProt Q48935).
T1 sequence (Q48935 whole entry): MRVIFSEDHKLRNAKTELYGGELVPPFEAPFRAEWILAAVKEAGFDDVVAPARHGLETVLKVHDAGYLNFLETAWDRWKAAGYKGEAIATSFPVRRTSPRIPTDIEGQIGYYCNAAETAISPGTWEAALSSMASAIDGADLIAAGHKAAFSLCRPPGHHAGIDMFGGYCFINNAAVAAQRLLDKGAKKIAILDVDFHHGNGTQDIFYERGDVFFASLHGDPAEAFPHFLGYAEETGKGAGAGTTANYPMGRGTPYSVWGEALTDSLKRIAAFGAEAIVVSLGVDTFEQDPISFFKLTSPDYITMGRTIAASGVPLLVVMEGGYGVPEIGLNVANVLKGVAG
The experiment in a line: Inhibition of Mycoplana ramosa APAH expressed in Escherichia coli BL21 (DE3) using BML-KI104 as substrate after 30 mins by fluorimetric assay. In short, it runs like this:
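Recombinant enzyme purified from E. coli, 250 nM, at 25 °C with 150 μM Fluor-de-Lys acetyl substrate and 0–100 mM inhibitor. Buffer was 25 mM Tris pH 8.2, 137 mM NaCl, 2.7 mM KCl, 1 mM MgCl2, with 100 μM TCEP only for the thiol compound. Stopped at 30 min with 100 μM M344 plus developer. Fluorescence (ex 355/em 460 nm) was read after 45 min. Each concentration was run in triplicate in separate experiments.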

Assay [2] can be described thus: Inhibition of N8-acetylspermidine deacetylase in rat liver subcellular extract. Conditions: read-out: Ki(app).

For orientation: IC50 means the midpoint of a concentration-inhibition curve. High values mean a need for much substance, low ones inhibition by little substance. `CC(=O)SCCCCCNCCCN` returned an IC50 in assay [1] of 1900 µM.

For `NCCCNCCCCCC(=O)NO`, the Ki in assay [2] worked out at 0.001 µM. In assay [1], the midpoint of inhibition, the IC50, lay at 0.39 µM.

Turning to `NCCCNCCCCCS`, the IC50 in assay [1] turned out to be 26 µM.

The molecule `CC(=O)SCC(=O)CCCCCNCCCN` returned an IC50 in assay [1] of 39 µM.

In the case of `NCCCNCCCCCB(O)O`, the IC50 in assay [1] turned out to be 230 µM.

Regarding `COCC(=O)CCCCCNCCCN`, 380 µM corresponded to half-maximal inhibition in assay [1] (IC50).

`CC(=O)CCCCCNCCCN` registered an IC50 in assay [1] of 160 µM.

For `NCCCNCCCCCC(=O)C(F)(F)F`, the midpoint of inhibition in assay [1], the IC50, lay at 0.27 µM.

`CS(=O)(=O)CCCCCNCCCN` registered an IC50 in assay [1] of 10000 µM.

For `NCCCNCCCCCC(=O)O`, the IC50 in assay [1] was determined as 1800 µM.
